Each block holds one compound with its values, some of them ahead of it. The source made the active and inactive calls. The calls are words filed in the database; no cut-off is given here.
Columns and labels:
[1] = biological target: T1, Protein cereblon/Cyclin-dependent kinase 4 (Homo sapiens) (UniProt P11802+Q96SW2); assay: Induction of CRBN-mediated CDK4 degradation in human MIAPaCa2 cells at 0.5 uM measured after 4 hrs by western blot analysis; format: cell-based
Outline: (§1)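 MiaPaCa2 cells treated with degrader analogs at 0.5 μM for 4 h; lysates analysed by Western blot for CDK4, CDK6 and RB.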

[2] = biological target: T2, Protein cereblon/Cyclin-dependent kinase 6 (Homo sapiens) (UniProt Q00534+Q96SW2); assay: Induction of CRBN-mediated CDK6 degradation in human MIAPaCa2 cells at 0.5 uM measured after 4 hrs by western blot analysis; format: cell-based; outline: as §1
T2 sequence (Q00534 whole entry, looked up): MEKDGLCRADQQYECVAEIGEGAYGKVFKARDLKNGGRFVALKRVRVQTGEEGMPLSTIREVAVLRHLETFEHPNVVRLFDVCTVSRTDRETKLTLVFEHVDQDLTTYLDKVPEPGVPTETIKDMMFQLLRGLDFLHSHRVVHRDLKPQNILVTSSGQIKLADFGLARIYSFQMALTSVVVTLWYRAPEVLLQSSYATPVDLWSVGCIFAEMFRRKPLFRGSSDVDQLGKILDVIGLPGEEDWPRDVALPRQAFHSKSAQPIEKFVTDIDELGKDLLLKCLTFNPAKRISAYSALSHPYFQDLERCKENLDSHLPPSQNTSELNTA
T2 sequence (Q96SW2 whole entry, looked up): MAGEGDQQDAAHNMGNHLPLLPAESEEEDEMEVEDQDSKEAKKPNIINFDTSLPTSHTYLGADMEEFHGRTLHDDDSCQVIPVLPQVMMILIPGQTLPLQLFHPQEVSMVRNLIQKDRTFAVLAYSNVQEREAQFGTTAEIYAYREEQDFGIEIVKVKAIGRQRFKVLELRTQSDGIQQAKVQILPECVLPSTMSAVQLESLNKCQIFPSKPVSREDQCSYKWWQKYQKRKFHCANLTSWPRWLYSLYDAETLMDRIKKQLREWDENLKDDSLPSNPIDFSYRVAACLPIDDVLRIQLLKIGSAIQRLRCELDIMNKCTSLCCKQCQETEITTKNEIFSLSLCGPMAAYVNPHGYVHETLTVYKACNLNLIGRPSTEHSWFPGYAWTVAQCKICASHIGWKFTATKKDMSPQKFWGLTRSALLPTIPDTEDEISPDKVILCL

[3] = biological target: T2, Protein cereblon/Cyclin-dependent kinase 6 (Homo sapiens); assay: Induction of CRBN-mediated CDK6 degradation in human MIAPaCa2 cells at 0.15 to 5 uM measured after 4 hrs by Western blot analysis; format: cell-based
[4] = biological target: Protein cereblon/Cyclin-dependent kinase 7 (Homo sapiens) (UniProt P50613+Q96SW2); assay: Induction of CRBN-mediated CDK7 degradation in human MIAPaCa2 cells at 0.5 uM measured after 24 hrs by western blot analysis; format: cell-based
Sequence of Protein cereblon/Cyclin-dependent kinase 7 (Homo sapiens) (P50613 whole entry, looked up): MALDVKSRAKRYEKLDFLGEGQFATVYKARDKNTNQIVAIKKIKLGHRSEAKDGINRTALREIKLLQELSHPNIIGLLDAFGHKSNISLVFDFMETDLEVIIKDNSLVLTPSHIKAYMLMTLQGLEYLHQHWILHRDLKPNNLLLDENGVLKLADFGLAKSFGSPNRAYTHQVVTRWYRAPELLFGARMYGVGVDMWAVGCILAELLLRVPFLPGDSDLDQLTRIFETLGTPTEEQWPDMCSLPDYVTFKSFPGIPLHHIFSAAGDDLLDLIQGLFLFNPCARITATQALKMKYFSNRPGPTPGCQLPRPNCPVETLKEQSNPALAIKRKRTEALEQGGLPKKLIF
Sequence of Protein cereblon/Cyclin-dependent kinase 7 (Homo sapiens) (Q96SW2 whole entry, looked up): as the sequence (Q96SW2 whole entry, looked up) above
Outline: (§2)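 MiaPaCa2 cells exposed to 0.5 μM of each degrader analog for 24 h; lysates immunoblotted for CDK2, CDK5, CDK7 and CDK9 within a kinase panel.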

[5] = biological target: T1, Protein cereblon/Cyclin-dependent kinase 4 (Homo sapiens); assay: Induction of CRBN-mediated CDK4 degradation in human HPNE cells at 0.1 uM measured after 24 hrs by western blot analysis; format: cell-based
Outline: (§3)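 HPNE cells given a range of degrader concentrations and harvested at 4 h and at 24 h; CDK4 and CDK6 levels read by Western blot.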

[6] = biological target: Protein cereblon/Cyclin-dependent kinase 2 (Homo sapiens) (UniProt P24941+Q96SW2); assay: Induction of CRBN-mediated CDK2 degradation in human MIAPaCa2 cells at 0.5 uM measured after 24 hrs by western blot analysis; format: cell-based; outline: as §2
[7] = biological target: T2, Protein cereblon/Cyclin-dependent kinase 6 (Homo sapiens); assay: Induction of CRBN-mediated CDK6 degradation in human MIAPaCa2 cells at 500 nM by Western blot analysis; format: cell-based; conditions: TDE = time-dependent effect
[8] = biological target: T2, Protein cereblon/Cyclin-dependent kinase 6 (Homo sapiens); assay: Induction of CRBN-mediated CDK6 degradation in human HPNE cells at 0.1 uM measured after 24 hrs by western blot analysis; format: cell-based; outline: as §3
[9] = biological target: Protein cereblon/Cyclin-dependent kinase 5 (Homo sapiens) (UniProt Q00535+Q96SW2); assay: Induction of CRBN-mediated CDK5 degradation in human MIAPaCa2 cells at 0.5 uM measured after 24 hrs by western blot analysis; format: cell-based; outline: as §2
Sequence of Protein cereblon/Cyclin-dependent kinase 5 (Homo sapiens) (Q00535 whole entry, looked up): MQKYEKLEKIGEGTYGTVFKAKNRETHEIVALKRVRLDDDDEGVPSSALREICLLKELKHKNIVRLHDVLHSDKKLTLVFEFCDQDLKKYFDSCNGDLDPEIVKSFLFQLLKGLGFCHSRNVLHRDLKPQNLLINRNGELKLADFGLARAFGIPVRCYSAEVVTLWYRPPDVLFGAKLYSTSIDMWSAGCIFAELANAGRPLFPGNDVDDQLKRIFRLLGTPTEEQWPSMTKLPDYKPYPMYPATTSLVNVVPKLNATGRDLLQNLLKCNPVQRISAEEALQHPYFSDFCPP
Sequence of Protein cereblon/Cyclin-dependent kinase 5 (Homo sapiens) (Q96SW2 whole entry, looked up): as the sequence (Q96SW2 whole entry, looked up) above

[10] = biological target: T2, Protein cereblon/Cyclin-dependent kinase 6 (Homo sapiens); assay: Induction of CRBN-mediated CDK6 degradation in human MIAPaCa2 cells at 1 uM measured after 24 hrs in presence of palbociclib by western blot analysis; format: cell-based
Outline: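 Competition test: MiaPaCa2 cells incubated 24 h with palbociclib 10 µM, degrader 1 µM, or both together; lysates probed for CDK4 and CDK6 by Western blot.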

[11] = biological target: T1, Protein cereblon/Cyclin-dependent kinase 4 (Homo sapiens); assay: Induction of CRBN-mediated CDK4 degradation in human HPNE cells at 0.1 uM measured after 4 hrs by western blot analysis; format: cell-based; outline: as §3
[12] = biological target: T1, Protein cereblon/Cyclin-dependent kinase 4 (Homo sapiens); assay: Induction of CRBN-mediated CDK4 degradation in human MIAPaCa2 cells at 0.1 uM measured after 4 hrs by western blot analysis; format: cell-based
Outline: (§4)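 Dose-response in MiaPaCa2 cells: graded degrader concentrations for 4 h and for 24 h; CDK4 and CDK6 read by immunoblot.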

[13] = biological target: Protein cereblon/Retinoblastoma-associated protein (Homo sapiens) (UniProt P06400+Q96SW2); assay: Induction of CRBN-mediated RB degradation in human MIAPaCa2 cells at 0.5 uM measured after 4 hrs by western blot analysis; format: cell-based; outline: as §1
Sequence of Protein cereblon/Retinoblastoma-associated protein (Homo sapiens) (P06400 whole entry, looked up): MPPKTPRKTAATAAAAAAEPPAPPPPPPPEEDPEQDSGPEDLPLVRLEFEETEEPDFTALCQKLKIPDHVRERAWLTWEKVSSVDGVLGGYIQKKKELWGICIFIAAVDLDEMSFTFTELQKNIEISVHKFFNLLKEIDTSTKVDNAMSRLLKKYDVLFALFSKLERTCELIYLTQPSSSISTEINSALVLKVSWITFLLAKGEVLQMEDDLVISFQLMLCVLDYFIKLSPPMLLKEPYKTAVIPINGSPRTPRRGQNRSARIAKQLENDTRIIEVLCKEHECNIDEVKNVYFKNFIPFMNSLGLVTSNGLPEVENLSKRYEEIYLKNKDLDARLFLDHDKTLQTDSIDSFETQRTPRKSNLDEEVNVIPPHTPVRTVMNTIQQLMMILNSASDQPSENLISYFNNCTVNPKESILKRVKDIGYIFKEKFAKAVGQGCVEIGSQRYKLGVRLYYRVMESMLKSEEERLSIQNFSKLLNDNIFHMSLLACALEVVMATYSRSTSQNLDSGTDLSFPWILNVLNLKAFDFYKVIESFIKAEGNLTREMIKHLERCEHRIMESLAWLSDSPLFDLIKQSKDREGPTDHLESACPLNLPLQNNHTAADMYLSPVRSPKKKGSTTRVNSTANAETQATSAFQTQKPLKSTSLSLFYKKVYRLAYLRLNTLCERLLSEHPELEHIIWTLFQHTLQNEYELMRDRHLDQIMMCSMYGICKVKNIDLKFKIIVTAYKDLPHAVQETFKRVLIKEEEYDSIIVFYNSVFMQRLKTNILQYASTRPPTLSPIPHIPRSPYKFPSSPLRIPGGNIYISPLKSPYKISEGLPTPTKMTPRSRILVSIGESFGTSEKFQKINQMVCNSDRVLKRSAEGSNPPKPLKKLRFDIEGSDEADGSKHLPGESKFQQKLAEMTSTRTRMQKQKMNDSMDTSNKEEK
Sequence of Protein cereblon/Retinoblastoma-associated protein (Homo sapiens) (Q96SW2 whole entry, looked up): as the sequence (Q96SW2 whole entry, looked up) above

[14] = biological target: Protein cereblon/Cyclin-dependent kinase 9 (Homo sapiens) (UniProt P50750+Q96SW2); assay: Induction of CRBN-mediated CDK9 degradation in human MIAPaCa2 cells at 0.5 uM measured after 24 hrs by western blot analysis; format: cell-based; outline: as §2
Sequence of Protein cereblon/Cyclin-dependent kinase 9 (Homo sapiens) (P50750 whole entry, looked up): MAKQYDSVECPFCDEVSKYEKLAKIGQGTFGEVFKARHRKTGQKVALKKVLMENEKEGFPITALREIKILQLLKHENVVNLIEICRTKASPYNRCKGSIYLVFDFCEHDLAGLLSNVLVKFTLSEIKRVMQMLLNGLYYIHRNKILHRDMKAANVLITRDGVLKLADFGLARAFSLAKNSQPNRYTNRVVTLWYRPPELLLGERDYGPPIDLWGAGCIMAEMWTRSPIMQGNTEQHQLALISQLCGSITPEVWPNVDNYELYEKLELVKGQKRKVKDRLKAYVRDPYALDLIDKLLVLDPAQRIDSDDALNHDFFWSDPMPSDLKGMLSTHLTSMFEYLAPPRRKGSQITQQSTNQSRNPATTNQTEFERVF
Sequence of Protein cereblon/Cyclin-dependent kinase 9 (Homo sapiens) (Q96SW2 whole entry, looked up): as the sequence (Q96SW2 whole entry, looked up) above

[15] = biological target: T2, Protein cereblon/Cyclin-dependent kinase 6 (Homo sapiens); assay: Induction of CRBN-mediated CDK6 degradation in human HPNE cells at 500 nM by Western blot analysis; format: cell-based; conditions: TDE = time-dependent effect
[16] = Induction of CRBN-mediated CDK4/cyclin D1 (unknown origin) degradation; conditions: Homo sapiens
[17] = biological target: T2, Protein cereblon/Cyclin-dependent kinase 6 (Homo sapiens); assay: Induction of CRBN-mediated CDK6 degradation in human MIAPaCa2 cells at 1 uM measured after 24 hrs by western blot analysis; format: cell-based
[18] = biological target: T2, Protein cereblon/Cyclin-dependent kinase 6 (Homo sapiens); assay: Induction of CRBN-mediated CDK6 degradation in human MIAPaCa2 cells at 5 to 10 uM measured after 4 hrs by western blot analysis; format: cell-based
[19] = biological target: T2, Protein cereblon/Cyclin-dependent kinase 6 (Homo sapiens); assay: Induction of CRBN-mediated CDK6 degradation in human MIAPaCa2 cells at 1 uM measured after 8 hrs in presence of proteasome inhibitor MG132 by Western blot analysis; format: cell-based
[20] = biological target: T2, Protein cereblon/Cyclin-dependent kinase 6 (Homo sapiens); assay: Induction of CRBN-mediated CDK6 degradation in human MIAPaCa2 cells at 1 uM measured after 24 hrs in presence of pomalidomide by Western blot analysis; format: cell-based
Outline: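 CRBN-ligand competition in MiaPaCa2 cells: pomalidomide 0.1–10 µM given alone or with degrader 1 µM for 24 h; lysates immunoblotted for CDK6.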

[21] = biological target: T2, Protein cereblon/Cyclin-dependent kinase 6 (Homo sapiens); assay: Induction of CRBN-mediated CDK6 degradation in human HPNE cells at 5 to 10 uM measured after 4 hrs by Western blot analysis; format: cell-based
[22] = biological target: T2, Protein cereblon/Cyclin-dependent kinase 6 (Homo sapiens); assay: Induction of CRBN-mediated CDK6 degradation in human MIAPaCa2 cells at 0.1 uM measured after 4 hrs by Western blot analysis; format: cell-based; outline: as §4
[23] = biological target: T1, Protein cereblon/Cyclin-dependent kinase 4 (Homo sapiens); assay: Induction of CRBN-mediated CDK4 degradation in human MIAPaCa2 cells at 0.1 uM measured after 24 hrs by western blot analysis; format: cell-based; outline: as §4
[24] = biological target: T2, Protein cereblon/Cyclin-dependent kinase 6 (Homo sapiens); assay: Induction of CRBN-mediated CDK6 degradation in human HPNE cells at 0.1 uM measured after 4 hrs by Western blot analysis; format: cell-based; outline: as §3
[25] = biological target: Protein cereblon/Cyclin-dependent kinase 6/G1/S-specific cyclin-D3 (Homo sapiens) (UniProt P30281+Q00534+Q96SW2); assay: Induction of CRBN-mediated CDK6/cyclin D3 (unknown origin) degradation; format: protein assay
Sequence of Protein cereblon/Cyclin-dependent kinase 6/G1/S-specific cyclin-D3 (Homo sapiens) (P30281 whole entry, looked up): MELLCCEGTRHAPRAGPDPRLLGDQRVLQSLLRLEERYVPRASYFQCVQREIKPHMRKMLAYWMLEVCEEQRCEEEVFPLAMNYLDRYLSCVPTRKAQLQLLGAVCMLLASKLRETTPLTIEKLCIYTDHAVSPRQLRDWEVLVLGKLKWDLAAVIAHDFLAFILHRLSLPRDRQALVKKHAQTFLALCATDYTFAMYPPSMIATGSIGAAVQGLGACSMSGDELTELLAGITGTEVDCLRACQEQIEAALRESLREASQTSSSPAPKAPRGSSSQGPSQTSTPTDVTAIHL
Sequence of Protein cereblon/Cyclin-dependent kinase 6/G1/S-specific cyclin-D3 (Homo sapiens) (Q00534 whole entry, looked up): as the sequence (Q00534 whole entry, looked up) above
Sequence of Protein cereblon/Cyclin-dependent kinase 6/G1/S-specific cyclin-D3 (Homo sapiens) (Q96SW2 whole entry, looked up): as the sequence (Q96SW2 whole entry, looked up) above

[26] = biological target: T2, Protein cereblon/Cyclin-dependent kinase 6 (Homo sapiens); assay: Induction of CRBN-mediated CDK6 degradation in human MIAPaCa2 cells at 0.1 uM measured after 24 hrs by western blot analysis; format: cell-based; outline: as §4

T1 sequence (P11802 2-303 limits assumed): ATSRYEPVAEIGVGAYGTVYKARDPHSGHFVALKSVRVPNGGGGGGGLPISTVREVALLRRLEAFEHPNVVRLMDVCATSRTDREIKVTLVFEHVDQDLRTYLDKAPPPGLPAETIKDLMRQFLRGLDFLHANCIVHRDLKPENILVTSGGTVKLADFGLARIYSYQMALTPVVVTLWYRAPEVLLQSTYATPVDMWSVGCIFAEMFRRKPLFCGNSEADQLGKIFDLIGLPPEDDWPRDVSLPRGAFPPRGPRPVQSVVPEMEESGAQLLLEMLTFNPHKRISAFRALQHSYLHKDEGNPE
T1 sequence (Q96SW2 whole entry partner): as the sequence (Q96SW2 whole entry, looked up) above

SMILES: CC(=O)c1c(C)c2cnc(Nc3ccc(N4CCN(CCCCCC(=O)Nc5cccc6c5C(=O)N(C5CCC(=O)NC5=O)C6=O)CC4)cn3)nc2n(C2CCCC2)c1=O (stereo not drawn)
- Activity [1]: Active
- Activity [2]: Active

SMILES: CC(=O)c1c(C)c2cnc(Nc3ccc(N4CCN(CCOCCOCCOc5cccc6c5C(=O)N(C5CCC(=O)NC5=O)C6=O)CC4)cn3)nc2n(C2CCCC2)c1=O (stereo not drawn)
- Activity [1]: Active
- Activity [2]: Active

SMILES: CC(=O)c1c(C)c2cnc(Nc3ccc(N4CCN(CC(=O)NCCCCCCCCNc5cccc6c5C(=O)N(C5CCC(=O)NC5=O)C6=O)CC4)cn3)nc2n(C2CCCC2)c1=O (stereo not drawn)
- Activity [2]: Active

Second part, the compound after the results:

- Activity [1]: Active
- Activity [2]: Active
SMILES: CC(=O)c1c(C)c2cnc(Nc3ccc(N4CCN(CC(=O)NCCCCNc5cccc6c5C(=O)N(C5CCC(=O)NC5=O)C6=O)CC4)cn3)nc2n(C2CCCC2)c1=O (stereo not drawn)

- Activity [3]: Active
- Activity [4]: inactive
- Activity [5]: inactive
- Activity [1]: inactive
- Activity [2]: Active
- Activity [6]: inactive
- Activity [7]: Tde
- Activity [8]: Active
- Activity [9]: inactive
- Activity [10]: inactive
- Activity [11]: inactive
- Activity [12]: inactive
- Activity [13]: inactive
- Activity [14]: inactive
- Activity [15]: Tde
- Activity [16]: < 1.5 nM
- Activity [17]: Active
- Activity [18]: Active
- Activity [19]: inactive
- Activity [20]: inactive
- Activity [21]: Active
- Activity [22]: Active
- Activity [23]: inactive
- Activity [24]: Active
- Activity [25]: 6.61 nM
- Activity [26]: Active
SMILES: CC(=O)c1c(C)c2cnc(Nc3ccc(N4CCN(CC(=O)NCCCOCCOCCOCCCNc5cccc6c5C(=O)N(C5CCC(=O)NC5=O)C6=O)CC4)cn3)nc2n(C2CCCC2)c1=O (stereo not drawn)

From ChEMBL document CHEMBL4340529, “Selective degradation of CDK6 by a palbociclib based PROTAC” (Bioorg Med Chem Lett, 2019)
